{"source": "BindingDB's records for doi:10.1021/acs.jmedchem.0c00522", "about": "(Leiden University & Oncode Institute, 2020)", "key": {"[1]": {"molecular_target": "T1, Phospholipase A and acyltransferase 2 (Homo sapiens, UniProt Q9NWW9)", "T1 sequence (Q9NWW9 whole entry)": "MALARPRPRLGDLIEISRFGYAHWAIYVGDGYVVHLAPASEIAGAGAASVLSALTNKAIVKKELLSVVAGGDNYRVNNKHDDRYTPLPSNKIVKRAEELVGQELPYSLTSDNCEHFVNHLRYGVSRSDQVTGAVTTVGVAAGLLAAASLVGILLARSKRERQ", "assay": "Inhibition of full-length C-terminal FLAG-tagged human PLAAT2 expressed in HEK293T cell lysate preincubated for 30 mins followed by MB064 addition and measured after 20 mins by SDS-PAGE based ABPP analysis", "procedure,_shortened": "(§1)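 Dose–response competitive ABPP on cytosol only, from HEK293T overexpressing FLAG-tagged PLAAT. Inhibitor 30 min rt, then MB064 20 min rt. PLAAT2 0.25 μg/μL with 250 nM probe; PLAAT3 0.5 μg/μL with 250 nM; PLAAT4 and PLAAT5 1 μg/μL with 500 nM. Fluorescence normalized to Coomassie. IC50 from curves, reported as pIC50 ± SEM, n = 3.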"}, "[2]": {"molecular_target": "T2, Phospholipase A and acyltransferase 5 (Homo sapiens, UniProt Q96KN8)", "T2 sequence (Q96KN8 whole entry)": "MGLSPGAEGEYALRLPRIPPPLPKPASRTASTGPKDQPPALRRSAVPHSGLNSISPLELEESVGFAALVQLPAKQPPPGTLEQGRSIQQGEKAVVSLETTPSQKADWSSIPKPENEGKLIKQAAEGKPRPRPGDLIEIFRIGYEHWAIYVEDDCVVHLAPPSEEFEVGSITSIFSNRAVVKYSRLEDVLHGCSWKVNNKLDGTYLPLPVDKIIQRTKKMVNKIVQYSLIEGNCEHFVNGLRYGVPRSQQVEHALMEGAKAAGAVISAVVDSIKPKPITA", "assay": "Inhibition of full-length C-terminal FLAG-tagged human PLAAT5 expressed in HEK293T cell lysate preincubated for 30 mins followed by MB064 addition and measured after 20 mins by SDS-PAGE based ABPP analysis", "procedure,_shortened": "as §1"}}}
{"smiles": "O=C(CCc1ccc(Cl)cc1)C(=O)NCCc1ccccc1", "values": [{"measurement": "IC50", "setting": "[1]", "result": 631, "unit": "nM"}, {"measurement": "IC50", "setting": "[2]", "result": 398, "unit": "nM"}]}
{"smiles": "O=C(CCCc1ccccc1)C(=O)NCCc1ccc(Oc2ccc(C(F)(F)F)cn2)cc1", "values": [{"measurement": "IC50", "setting": "[1]", "result": 158, "unit": "nM"}]}
